In publication PMC5634372 (International Journal of Nanomedicine, 2017):

Columns and labels:
[1] = test system: xenograft model of colon cancer; details: cited from earlier work
MDA-MB-231 xenografts = experiment: Xenograft model of TNBC, tumor growth; format: in vivo, SCID mice; details: 10 mg/kg iv twice a week for 2 weeks, vs vehicle control
Procedure, shortened: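 Female SCID mice (7–8 weeks) given s.c. rear-flank 1×10^6 MDA-MB-231 cells in 0.1 mL 50% Matrigel. At 100 mm3, randomized (eight per group). Dosed via tail vein twice weekly for 2 weeks with free or SMA-micelle test compound, or vehicle (100 μL; SMA in NaOH, pH 7.4). Tumor volume (L×W×H) by electronic calipers, two independent measurements bi-weekly. Euthanized day 24.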

TNBC cell lines = details: cited from earlier work

SMILES: COc1cc(C=C2CN(C)CC(=Cc3cc(OC)c(OC)c(OC)c3)C2=O)cc(OC)c1OC [RL71, 3,5-bis(3,4,5-trimethoxybenzylidene)-1-methylpiperidine-4-one]
- body weight ([1]; 4 mg/kg, after 15 days): nonsignificant loss of body weight
- tumor growth ([1]; 4 mg/kg/day intraperitoneally for 14 days): significantly suppressed tumor growth
- liver or spleen weight ([1]; intraperitoneal administration for 2 weeks): did not alter liver or spleen weight
- growth rate of colon tumors following treatment ([1]; over 15 days, 4 mg/kg/day ip): 400%
- tumor growth (MDA-MB-231 xenografts): unable to suppress tumor growth
- apoptosis and cell cycle effect (TNBC cell lines; 1 µM, several TNBC cell lines): induced apoptosis and elicited G2/M phase cell cycle arrest
- cytotoxic potency relative to curcumin (TNBC cell lines; greater than curcumin): 20 fold
